High-throughput results from PubChem BioAssay.
This is a sample that favours compounds with a hit; in the whole collection about 1.8% have one here.
Runt-CBFb FRET: blocks binding of human RUNX1 Runt domain to CBFb | Q01196+Q13951 | Cerulean-Runt/Venus-CBFb FRET ratio 530/480, 1 h | inhibition, % at 20 µM | 0.46% of 220,000 active;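 active = inhibition over about 50% at 20 µM in the single-dose screen, limit read from the data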
Target sequence (Q01196 whole entry, looked up, the tested form may be a part): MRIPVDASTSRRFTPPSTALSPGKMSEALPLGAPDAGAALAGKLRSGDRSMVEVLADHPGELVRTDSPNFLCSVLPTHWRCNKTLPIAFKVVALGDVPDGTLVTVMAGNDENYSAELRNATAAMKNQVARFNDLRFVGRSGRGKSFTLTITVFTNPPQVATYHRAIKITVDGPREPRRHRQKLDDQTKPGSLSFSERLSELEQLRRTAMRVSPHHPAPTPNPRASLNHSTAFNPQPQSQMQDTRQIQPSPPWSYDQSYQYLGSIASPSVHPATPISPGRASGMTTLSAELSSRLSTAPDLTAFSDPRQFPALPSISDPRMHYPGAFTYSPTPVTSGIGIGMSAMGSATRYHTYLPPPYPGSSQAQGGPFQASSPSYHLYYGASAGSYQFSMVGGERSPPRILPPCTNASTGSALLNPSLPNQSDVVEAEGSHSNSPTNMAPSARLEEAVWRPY
Target sequence (Q13951 whole entry, looked up, the tested form may be a part): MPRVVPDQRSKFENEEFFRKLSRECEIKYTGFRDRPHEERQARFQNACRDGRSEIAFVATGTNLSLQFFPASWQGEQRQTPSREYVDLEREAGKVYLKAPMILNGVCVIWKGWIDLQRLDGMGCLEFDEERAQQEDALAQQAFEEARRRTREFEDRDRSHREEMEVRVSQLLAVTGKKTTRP
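Measured by: fluorescence energy transfer, 422 nm excitation, 530/480 nm emission; test system: Cerulean-tagged RUNX1 Runt domain (FRET donor) fusion protein; buffer or medium: Tris pH 7.5 buffer with BSA; compound: one dose, 20 µM compound, 1% DMSO; times: two 1 h room-temperature incubations shielded from light; benchmarks: unlabeled CBFb 5 µM, positive control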
RanGTP-Imp inh: disruptors of Ran-importin-beta complex formation – biochemical, FRET, CFP-Ran, YFP-importin-beta, homogeneous, primary screen; cell-free CFP-Ran/YFP-importin-beta FRET ratio; inhibition, % (test concentration not listed); 1.1% of 300,000 active;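 active = more than half of the replicate wells show a fall in the fluorescence ratio signal beyond about 16%, limit read from the data, passing the limit was not always enough; inconclusive = exactly half of the replicate wells pass the set limit; inactive = fewer than half of replicates pass the limit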
Runt-SMMHC FRET: Runt domain-CBFb-SMMHC interaction inhibition; Q01196+Q13951; Cerulean-Runt/Venus-CBFb-SMMHC FRET ratio 530/480, 1 h; inhibition, % at 20 µM; 0.74% of 220,000 active;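 active = mean inhibition across duplicate retests at 20 µM reaching about 50%, limit read from the data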;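 note: inhibitors lower the FRET ratio by blocking Runt binding to CBFb-SMMHC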
Hck-Nef inh: inhibitors of human Hck kinase activated by Nef. P08631. Recombinant Hck-YEEI plus Nef, Z-Lyte FRET kinase assay. inhibition, % at 20 µM. 0.68% of 220,000 active;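 active = Hck-Nef kinase inhibition above about 50%, limit read from the data; inactive = inhibition below that limit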
Each line names hits and unclear results; the compound was inactive in the other large screens.

CCn1c(C)nc2cc(C(=O)n3cc(C(=O)c4ccccc4O)cn3)ccc21	Hck-Nef inh 88.9 (no result: RanGTP-Imp inh)
NC(=S)n1[nH]c(-c2ccc([N+](=O)[O-])cc2)c(N=Nc2ccc(O)cc2)c1=O	RanGTP-Imp inh inconclusive
CN1CCN(c2nc3ccccn3c(=O)c2/C=C(\C#N)S(=O)(=O)c2ccc(Cl)cc2)CC1	RanGTP-Imp inh 97
CCc1cc(=O)oc2cc(C)cc(OCC(=O)NCCCN3CCOCC3)c12	none (no result: Runt-CBFb FRET, Runt-SMMHC FRET, Hck-Nef inh)
N#Cc1c(C(F)(F)F)cc(-c2ccc(F)cc2)[nH]c1=O	none
CCc1sc(C(=O)N2CCN(c3ccc(F)cc3)CC2)cc1C	none (no result: Runt-CBFb FRET, Runt-SMMHC FRET, Hck-Nef inh)
C=CCOc1ccc(C2C(C(=O)c3cccs3)=C(O)C(=O)N2c2nnc(C)s2)cc1 (configuration not stated)	none (no result: Runt-CBFb FRET, Runt-SMMHC FRET)
Cc1cc(C)c2c(N)c3cccc(C)c3nc2n1	RanGTP-Imp inh 126, Runt-SMMHC FRET 79
C=CCN1C(=O)/C(=C2/Sc3ccccc3N2C)SC1=Nc1ccccc1C	none
Cc1ccc(C(=O)N/C(=C\c2ccc(Br)cc2)c2nc(=S)[nH][nH]2)cc1	RanGTP-Imp inh 28.2
Cc1cccc(C(=O)NNC(=O)c2c(-c3ccccc3Cl)noc2C)c1O	none (no result: Runt-CBFb FRET, Runt-SMMHC FRET, Hck-Nef inh)
CCN(CC)c1nc(-c2ccccn2)nc(-c2ccccc2)c1C#N	none
COCCCNC(=O)c1c(N)n(/N=C/c2cccs2)c2nc3ccccc3nc12	Runt-CBFb FRET 88, Runt-SMMHC FRET 58
Cc1cc(C)c(S(=O)(=O)Nc2cccc(S(=O)(=O)NC3=NCCC3)c2)c(C)c1	none
COCCNC(=O)/C(C#N)=C/c1ccc(-c2ccc(S(=O)(=O)N3CCOCC3)cc2)o1	RanGTP-Imp inh 15
CCC(=O)N1CCc2cc(S(=O)(=O)CCC(=O)Nc3cccc(C)n3)ccc21	none
c1ccc2nc(N3CCN(Cc4ccc5c(c4)OCO5)CC3)cnc2c1	none
O=C(C1CCCCCC1)N1CC[C@@H](N2CCC(O)CC2)[C@H](O)C1	RanGTP-Imp inh 27 (no result: Runt-CBFb FRET, Runt-SMMHC FRET, Hck-Nef inh)
COc1ccc(CNCc2ccncc2)c(OC)c1	none (no result: Runt-CBFb FRET, Runt-SMMHC FRET, Hck-Nef inh)
O=C(CN1C(=O)CSc2ccc(S(=O)(=O)N3CCOCC3)cc21)N1CCCCC1	RanGTP-Imp inh 62.1 (no result: Runt-CBFb FRET, Runt-SMMHC FRET, Hck-Nef inh)
CCNC(=O)/C(C#N)=C/c1c(N2CCN(c3ccc(OC)cc3)CC2)nc2c(C)cccn2c1=O	none (no result: Runt-CBFb FRET, Runt-SMMHC FRET, Hck-Nef inh)
COc1ccc(OC)c(C2C(C#N)=C(N)Oc3cc(N)ccc32)c1 (configuration not stated)	RanGTP-Imp inh 47
CCCCc1nc2sc3c(=O)n(N)cnc3c2c2c1CCC2	none
CCOc1ccc(CNC(c2ccccc2)c2ccccc2)cc1	RanGTP-Imp inh 33 (no result: Runt-CBFb FRET, Runt-SMMHC FRET, Hck-Nef inh)
O=c1[nH]c(=O)c2ncc(-c3ccc(Cl)cc3)nc2[nH]1	Runt-CBFb FRET 53.8, Runt-SMMHC FRET 85.3
Cc1cc(=O)oc2c(CN(C)Cc3ccccc3)c(O)ccc12	Runt-SMMHC FRET 82, Hck-Nef inh 58
Cc1ccc(NC(=O)COC(=O)CN2C(=O)c3ccccc3C2=O)cc1S(=O)(=O)N(C)C	RanGTP-Imp inh 39.8
COc1cc(/C=C(\C#N)C(=O)Nc2ccc3c(c2)OCCO3)ccc1O	none
CCOc1cc(NS(=O)(=O)c2ccc(NC(C)=O)cc2)c(OCC)cc1NC(=O)C(C)C	RanGTP-Imp inh 18
Cc1cc(C(=O)NN)c2cc(Br)ccc2n1	none
Cc1ccc(/C(O)=C2/C(=O)C(=O)N(CCN3CCOCC3)C2c2ccccn2)cc1 (configuration not stated)	RanGTP-Imp inh 22
CCCc1cc(=O)n2[nH]c(C)nc2n1	RanGTP-Imp inh 22.9
CN(C)S(=O)(=O)c1ccc(N2CCCC2)c(C(=O)NCC2CCCO2)c1 (configuration not stated)	none (no result: Runt-CBFb FRET, Runt-SMMHC FRET, Hck-Nef inh)
Cc1noc(C)c1C(=O)Nc1sc2c(c1C(N)=O)CCCCC2	none
COc1ccc(OC)c(C2C3CN(C(C)C)CC=C3C(C#N)=C(N)C2(C#N)C#N)c1 (configuration not stated)	RanGTP-Imp inh 30.5, Runt-SMMHC FRET 79.3
O=C(CSc1nncn1-c1ccccc1)c1c[nH]c2ccccc12	none
CC(=O)c1c(C)[nH]c(C(=O)NCc2ccccc2)c1C	Runt-CBFb FRET 50.4
CC(C)(C)OC(=O)CN1C(=O)S/C(=C\c2ccc(-c3cccc(C(=O)O)c3)o2)C1=O	RanGTP-Imp inh 34.5 (no result: Runt-CBFb FRET, Runt-SMMHC FRET, Hck-Nef inh)
CCN(CC)c1ccc2cc(C=O)c(=O)oc2c1	RanGTP-Imp inh 125.6, Runt-SMMHC FRET 60.5
O=C(OCc1cccc(C(F)(F)F)c1)c1ccc[nH]c1=O	none (no result: Runt-CBFb FRET, Runt-SMMHC FRET, Hck-Nef inh)
COc1ccc(/C(O)=C2/C(=O)C(=O)N(CCN3CCOCC3)C2c2ccccn2)cc1OC (configuration not stated)	RanGTP-Imp inh 29
Cc1ccc(C(=O)O)cc1-c1ccc(/C=C2\SC(=O)N(CC(=O)Nc3ccccc3)C2=O)o1	RanGTP-Imp inh 24.1
COc1ccccc1CNC(=O)c1ccncc1	RanGTP-Imp inh 23 (no result: Runt-CBFb FRET, Runt-SMMHC FRET, Hck-Nef inh)
COC(=O)C1=CN(C2CC2)C=C(C(=O)OC)C1c1ccccc1OC	Runt-CBFb FRET 105.0, RanGTP-Imp inh 32.0
COC(=O)C1=CN(Cc2cccs2)C=C(C(=O)OC)C1c1cccc(OC)c1OC	Runt-CBFb FRET 93.2, RanGTP-Imp inh 71.1
CN1C2=C(C(=O)CC(C)(C)C2)C(c2cccs2)C2=C1CC(C)(C)CC2=O	RanGTP-Imp inh 61 (no result: Runt-CBFb FRET, Runt-SMMHC FRET, Hck-Nef inh)
COc1ccc(C(=O)n2cc(C(=O)c3cc(C)ccc3O)cn2)cc1	none
Cc1occc1C(=O)NNC(=O)c1ccccc1Br	none
CCN(CC)c1ccc2cc(C(=O)Nc3ccccn3)c(=O)oc2c1	RanGTP-Imp inh 160.7, Runt-SMMHC FRET 61.5
CC(=O)Nc1ccc(NC(=O)Nc2ccc3c(c2)N(C)C(=O)CS3)cc1	none
CCOc1ncccc1C(=O)NCCc1ccc(Cl)cc1	none (no result: Runt-CBFb FRET, Runt-SMMHC FRET, Hck-Nef inh)
CCN(CC)CCCN1C(=O)C(=O)/C(=C(/O)c2ccc(C)cc2)C1c1ccccn1 (configuration not stated)	none
Cc1cc(C)cc(-n2c(N)c(C(=O)Nc3c(C)n(C)n(-c4ccccc4)c3=O)c3nc4ccccc4nc32)c1	Hck-Nef inh 54
C#CCOc1ccc(C2C3=C(CC(C)(C)CC3=O)N(CC(=O)O)C3=C2C(=O)CC(C)(C)C3)cc1	RanGTP-Imp inh 162 (no result: Runt-CBFb FRET, Runt-SMMHC FRET, Hck-Nef inh)
COC(=O)C1=CN(Cc2ccc(OC)c(OC)c2)C=C(C(=O)OC)C1c1ccc(F)cc1	RanGTP-Imp inh 17.7 (no result: Runt-CBFb FRET, Runt-SMMHC FRET, Hck-Nef inh)
COc1ccc(C(=O)NCc2nnc(SCC(=O)N3CCc4ccccc43)n2Cc2ccccc2)cc1	none
COCCCNC(=O)c1c(N)n(-c2ccc(S(N)(=O)=O)cc2)c2nc3ccccc3nc12	Runt-CBFb FRET 57, RanGTP-Imp inh 61, Runt-SMMHC FRET 82
CN1CCN(c2nc3ccccc3nc2C(C#N)S(=O)(=O)c2ccccc2)CC1 (configuration not stated)	RanGTP-Imp inh 64.3
Cc1cccc(N=C2NC(=O)/C(=C/C=C/c3ccco3)S2)c1	none
COC(=O)c1c(N)n(-c2ccc(NC(C)=O)cc2)c2nc3ccccc3nc12	Runt-SMMHC FRET 74
CCCCCNc1nc(NCCCO)c(C#N)c2c1CN(C)CC2	RanGTP-Imp inh 146, Runt-SMMHC FRET 79
